The record followed here is ChEMBL document CHEMBL1130667, “Discovery of an imidazopyridine-containing 1,4-benzodiazepine nonpeptide vitronectin receptor (alpha v beta 3) antagonist with efficacy in a restenosis model” (Bioorg Med Chem Lett, 1998).

Series [1] concerns HEK293. In words: Antagonistic activity was measured by the adhesion of HEK 293 cells transfected with human alphaV-beta3 to vitronectin-coated plates. The format is functional, cell-based. An outline of the steps: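 HEK 293 cells transfected with human αvβ3 are allowed to adhere to vitronectin-coated plates. IC50 comes from two experiments run in triplicate, with an internal reference standard included.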

Series [2] concerns the target Integrin alpha-V/beta-3 (Homo sapiens, UniProt P05106+P06756). In words: Antagonistic activity for human vitronectin receptor (alphaV-beta3) from platelets. The class given is functional. In outline:
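Competitive binding to human αvβ3 purified from platelets; a tritiated RGD peptide is the displaced ligand. Ki values are the means of two to three separate experiments, with typical assay variability of ±10%.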

Series [3] in a line: (§1) Plasma clearance was measured in rat. The format is ADME, organism-based. The conditions noted are these: plasma.
The species named for series [4] is Rattus norvegicus. The series can be described thus: Compound was measured for in vitro efficacy in blocking vitronectin-induced migration of rat aortic smooth muscle cells (RASMC). The class given is functional, cell-based.
The nature of series [5]: Oral bioavailability in rat. The conditions noted are these: in vivo. The format is ADME, organism-based.
The nature of series [6]: Biological half-life measured in plasma of rat. The class given is ADME, organism-based.
The nature of series [7]: Biological half-life measured in plasma of rat; 22-25. The format is ADME, organism-based.
For series [8], the species on record is Rattus norvegicus. Described as §1. The class given is ADME, organism-based. The conditions noted are these: in vivo.
Series [9] in a line: Bioavailability was measured in rat after oral administration; 2-4. The class given is ADME, organism-based. As to conditions: in vivo, read-out: Bioavailabiility.
Series [10] can be described thus: Biological half-life measured in plasma of rat; 9-16. The class given is ADME, organism-based.
Series [11] is filed under the species Rattus norvegicus. The series can be described thus: Maximum plasma concentration of compound was measured in rat. As to conditions: in vivo. The format is ADME, organism-based.
Series [12] is described as follows: Bioavailability was measured in rat after oral administration; 3-7. The format is ADME, organism-based. As to conditions: in vivo, read-out: Bioavailabiility.

Bounds are passed on as bounds.

Sequence of Integrin alpha-V/beta-3 (P05106 27-788 limits assumed): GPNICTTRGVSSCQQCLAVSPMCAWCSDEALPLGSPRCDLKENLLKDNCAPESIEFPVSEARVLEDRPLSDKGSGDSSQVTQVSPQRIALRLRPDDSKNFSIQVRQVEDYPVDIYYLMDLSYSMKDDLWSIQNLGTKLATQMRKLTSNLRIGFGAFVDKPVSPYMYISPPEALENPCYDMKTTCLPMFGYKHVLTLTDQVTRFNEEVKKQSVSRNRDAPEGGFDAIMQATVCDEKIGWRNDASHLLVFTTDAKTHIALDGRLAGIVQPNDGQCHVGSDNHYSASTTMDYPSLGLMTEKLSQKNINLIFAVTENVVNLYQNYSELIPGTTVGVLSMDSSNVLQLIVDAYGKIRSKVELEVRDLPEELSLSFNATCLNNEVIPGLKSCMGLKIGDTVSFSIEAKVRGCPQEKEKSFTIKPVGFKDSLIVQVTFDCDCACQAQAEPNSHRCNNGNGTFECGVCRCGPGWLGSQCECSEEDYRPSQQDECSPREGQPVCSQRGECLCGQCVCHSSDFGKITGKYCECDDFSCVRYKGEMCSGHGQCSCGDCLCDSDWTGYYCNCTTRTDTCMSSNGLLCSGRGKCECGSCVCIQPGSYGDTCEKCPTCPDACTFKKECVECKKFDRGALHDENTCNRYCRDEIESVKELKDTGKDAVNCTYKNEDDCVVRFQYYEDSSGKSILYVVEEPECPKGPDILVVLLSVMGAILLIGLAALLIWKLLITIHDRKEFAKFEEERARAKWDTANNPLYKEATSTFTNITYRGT
Sequence of Integrin alpha-V/beta-3 (P06756 31-889 limits assumed): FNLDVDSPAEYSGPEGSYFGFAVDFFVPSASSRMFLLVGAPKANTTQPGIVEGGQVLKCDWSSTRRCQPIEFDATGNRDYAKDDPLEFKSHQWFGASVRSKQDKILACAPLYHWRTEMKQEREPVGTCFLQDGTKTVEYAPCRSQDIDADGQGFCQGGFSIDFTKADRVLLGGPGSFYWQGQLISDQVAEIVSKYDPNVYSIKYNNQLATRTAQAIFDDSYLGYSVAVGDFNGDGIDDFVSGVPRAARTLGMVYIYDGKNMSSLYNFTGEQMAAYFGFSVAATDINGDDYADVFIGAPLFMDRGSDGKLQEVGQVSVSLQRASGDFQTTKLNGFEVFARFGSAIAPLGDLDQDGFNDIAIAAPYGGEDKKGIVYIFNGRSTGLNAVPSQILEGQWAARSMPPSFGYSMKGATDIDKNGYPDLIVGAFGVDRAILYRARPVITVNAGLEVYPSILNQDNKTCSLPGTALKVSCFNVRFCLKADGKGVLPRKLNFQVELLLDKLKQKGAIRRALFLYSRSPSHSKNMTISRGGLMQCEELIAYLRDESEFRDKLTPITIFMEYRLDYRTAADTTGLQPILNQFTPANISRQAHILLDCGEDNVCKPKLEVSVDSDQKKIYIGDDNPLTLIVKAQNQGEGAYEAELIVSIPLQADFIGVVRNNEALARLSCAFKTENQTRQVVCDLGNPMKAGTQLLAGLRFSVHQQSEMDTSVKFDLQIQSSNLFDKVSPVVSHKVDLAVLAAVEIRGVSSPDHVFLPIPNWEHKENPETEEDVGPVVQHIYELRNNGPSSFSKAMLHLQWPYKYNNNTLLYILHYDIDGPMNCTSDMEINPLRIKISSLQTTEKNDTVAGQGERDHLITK
Sequence of Integrin alpha-V/beta-3 (P06756 891-1048 limits assumed): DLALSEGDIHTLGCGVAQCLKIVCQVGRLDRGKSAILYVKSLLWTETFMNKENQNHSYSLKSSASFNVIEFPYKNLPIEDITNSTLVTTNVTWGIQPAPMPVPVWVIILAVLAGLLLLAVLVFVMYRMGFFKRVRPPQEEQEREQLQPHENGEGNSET

For `Cc1ccc2nc(CN(C)C(=O)c3ccc4c(c3)CNC(=O)[C@H](CC(=O)O)N4)nc-2[nH]1`, 2500 nM corresponded to half-maximal inhibition in [1] (IC50). The Ki in series [2] amounted to 10 nM.
The compound `CN(Cc1nc2ccc[nH]c-2n1)C(=O)c1ccc2c(c1)CN(C)C(=O)[C@H](CC(=O)O)N2` had a 50% inhibitory concentration (IC50) in [1] of 270 nM. In addition, the Ki in series [2] came to 3 nM.
With `Cc1ccc2nc(CNC(=O)c3ccc4c(c3)CN(C)C(=O)[C@H](CC(=O)O)N4)nc-2[nH]1`, the clearance in series [3] came out at 1.8 mL/min/kg. Moreover, the half-maximal inhibitory concentration (IC50) in series [4] is 1600 nM; in [1], 9000 nM. This compound also gave a bioavailability in [5] of 8%. The compound also registered a half-life in series [6] of 92 min. In series [2], this compound had a Ki of 45 nM.
For `Cc1cc(C)c2[nH]c(CN(C)C(=O)c3ccc4c(c3)CN(C)C(=O)[C@H](CC(=O)O)N4)nc2n1`, affinity in [2] was put at a Ki of 710 nM.
For `Cc1ccc2[nH]c(CN(C)C(=O)c3ccc4c(c3)CN(C)C(=O)[C@H](CC(=O)O)N4)nc2n1`, the half-life in series [7] came out at 25 min. For the same compound, the clearance worked out at 19 mL/min/kg in [8] and 17 mL/min/kg in [3]. Moreover, the results for the IC50 in [4] and in [1] were 170 nM and 450 nM, respectively. For the same compound, the bioavailability in [9] came out at 4%. The same compound showed a Ki in series [2] of 3 nM.
On to `CN(Cc1nc2ncncc2[nH]1)C(=O)c1ccc2c(c1)CN(C)C(=O)[C@H](CC(=O)O)N2`, for which the IC50 in [1] worked out at 5000 nM. Further, in series [2], the Ki turned out to be 23 nM.
For the compound `CN(Cc1nc2ccccc2[nH]1)C(=O)c1ccc2c(c1)CN(C)C(=O)[C@H](CC(=O)O)N2`, in series [3], the clearance came out at 35 mL/min/kg. In series [4], this compound showed an IC50 of 370 nM. Moreover, the half-life in [10] is 16 min. In series [11], this compound yielded a Cmax of 819 ng/mL. Moreover, the bioavailability in series [12] was determined as 7%.
In series [1], `Cc1ccc2[nH]c(CNC(=O)c3ccc4c(c3)CNC(=O)[C@H](CC(=O)O)N4)nc2n1` (racemic) yielded a 50% inhibitory concentration (IC50) of 20000 nM. The compound also displayed an inhibition constant Ki in series [2] of 90 nM.
Consider `COCCN1Cc2cc(C(=O)NCc3nc4ccc(C)[nH]c-4n3)ccc2N[C@@H](CC(=O)O)C1=O` (racemic), for which the IC50 in series [1] is 10000 nM. The compound further showed a Ki in series [2] of 50 nM.
On the same counts, the results for `CN(Cc1nc2cc[nH]nc-2n1)C(=O)c1ccc2c(c1)CN(C)C(=O)[C@H](CC(=O)O)N2` (racemic) are 1500 nM and 19 nM.
The like results for `CC(C)N1Cc2cc(C(=O)N(C)Cc3nc4ncccc4[nH]3)ccc2N[C@@H](CC(=O)O)C1=O` (racemic) were, in that order, 2000 nM and 4 nM.
Turning to `Cc1ccc2[nH]c(CNC(=O)c3ccc4c(c3)CN(Cc3ccccc3)C(=O)[C@H](CC(=O)O)N4)nc2n1` (racemic), in series [2], the affinity, expressed as Ki, was 60 nM.
Take `Cc1ccc2nc(CN(C)C(=O)c3ccc4c(c3)CN(Cc3ccccc3)C(=O)[C@H](CC(=O)O)N4)nc-2[nH]1` (racemic): in [1], the IC50 was found to be 160 nM. For the same compound, in [2], the Ki turned out to be 13 nM.
Take `COCCN1Cc2cc(C(=O)N(C)Cc3nc4ncccc4[nH]3)ccc2N[C@@H](CC(=O)O)C1=O` (racemic): the clearance in series [3] is 31 mL/min/kg. For the same compound, the IC50 in series [4] amounted to 230 nM; in [1] it was 500 nM. The same compound yielded a bioavailability in series [5] of 4%. In series [6], the half-life came out at 25 min. This compound also displayed a Cmax in series [11] of 692 ng/mL. Further, the Ki in series [2] was 2.5 nM.
The compound `CN(Cc1nc2ccc[nH]c-2n1)C(=O)c1ccc2c(c1)CN(CCC(C)(C)C)C(=O)[C@H](CC(=O)O)N2` (racemic) had a clearance in series [3] of 55 mL/min/kg. Besides, the IC50 in series [4] turned out to be 470 nM; in series [1], 250 nM. Also, the bioavailability in series [5] is < 1%. The half-life in series [6] is 14 min. This compound had a Cmax in series [11] of 555 ng/mL. This compound also registered a Ki in series [2] of 2.5 nM.

Broadly, the IC50 is the concentration that gives 50% inhibition. For orientation: Ki means a measure of affinity in units of concentration, obtained from inhibition or displacement. Lower therefore signals a stronger hold on the target. The term clearance denotes a measure of how efficiently the substance is removed, as volume per time. Lower therefore signals a low capacity for elimination. In general, half-life refers to the time needed for the level to fall by half in the phase considered. Higher therefore signals slow loss. A word on the Cmax: it is the maximum level reached in the sampled fluid or tissue.
